Laboratory results published in ChEMBL document CHEMBL4014345, “Development of Selective Clk1 and -4 Inhibitors for Cellular Depletion of Cancer-Relevant Proteins” (J Med Chem, 2017).
One block for each compound: values may come before it. Activity calls are given as the source filed them. The rule behind the calls is not given here.

Experiments:
[1] = molecular target: T1, Dual specificity protein kinase CLK1 (Homo sapiens, UniProt P49759); test: Inhibition of recombinant human GST-tagged Clk1 expressed in Escherichia coli using RS repeat substrate peptide after 15 mins in presence of [gamma-32]-ATP
Target sequence in this assay (P49759 whole entry): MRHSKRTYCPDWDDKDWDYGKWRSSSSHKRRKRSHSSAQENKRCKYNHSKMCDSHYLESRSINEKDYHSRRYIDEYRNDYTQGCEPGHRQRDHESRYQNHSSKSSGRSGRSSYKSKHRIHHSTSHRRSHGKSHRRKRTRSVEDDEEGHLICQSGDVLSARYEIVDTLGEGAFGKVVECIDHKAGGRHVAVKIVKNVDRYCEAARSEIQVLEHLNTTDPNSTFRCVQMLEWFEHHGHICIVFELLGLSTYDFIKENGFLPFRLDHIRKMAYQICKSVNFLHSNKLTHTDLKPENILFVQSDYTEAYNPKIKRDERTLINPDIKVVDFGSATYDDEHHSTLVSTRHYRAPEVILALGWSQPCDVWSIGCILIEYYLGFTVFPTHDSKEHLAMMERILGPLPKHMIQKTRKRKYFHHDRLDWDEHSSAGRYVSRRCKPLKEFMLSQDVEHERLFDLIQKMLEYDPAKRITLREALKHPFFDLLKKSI

T47D = test: Cytotoxicity against human T47D cells assessed as growth inhibition after 5 days by MTT assay; assay type: functional; conditions: 120 h
Method in brief: (§1)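 They were seeded at 5000 cells per well onto compound or DMSO (0.2% final). Plates were kept 5 days at 37 °C in 5% CO2 with no medium change, then read by MTT.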

T-24 = test: Cytotoxicity against human T24 cells assessed as growth inhibition after 5 days by MTT assay; assay type: functional; conditions: T-24, 120 h; method in brief: as §1
[2] = molecular target: T1, Dual specificity protein kinase CLK1; test: Inhibition of recombinant human GST-tagged Clk1 expressed in Escherichia coli at 100 nM using RS repeat substrate peptide after 15 mins in presence of [gamma-32]-ATP
Target sequence in this assay (P49759 whole entry, looked up): as the sequence (P49759 whole entry) above

MDA-MB-231 = test: Cytotoxicity against human MDA-MB-231 cells assessed as growth inhibition after 5 days by MTT assay; assay type: functional; conditions: MDA-MB-231, 120 h; method in brief: as §1
[3] = molecular target: Dual specificity protein kinase CLK2 (Mus musculus) (UniProt O35491); test: Inhibition of recombinant GST-tagged mouse CLK2 using GRSRSRSRSRSR as substrate at 1 uM after 30 mins in presence of [gamma-32P]-ATP by scintillation counting method
[4] = molecular target: T1, Dual specificity protein kinase CLK1; test: Inhibition of recombinant human GST-tagged Clk1 expressed in Escherichia coli at 1 uM using RS repeat substrate peptide after 15 mins in presence of [gamma-32]-ATP
Target sequence in this assay (P49759 whole entry, looked up): as the sequence (P49759 whole entry) above

[5] = molecular target: Myosin light chain kinase 2, skeletal/cardiac muscle (Homo sapiens) (UniProt Q9H1R3); test: Inhibition of MLCK2 (unknown origin) at 1 uM after 15 mins
Method in brief: (§2)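 Tested in a commercial kinase profiling panel at an ATP concentration of 100 μM. Data are the mean of duplicates that differed by less than 7%.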

[6] = molecular target: T2, Dual specificity tyrosine-phosphorylation-regulated kinase 1A (Homo sapiens, UniProt Q13627); test: Inhibition of N-terminal His6-tagged recombinant human Dyrk1A expressed in Escherichia coli BL21 (DE3) using KKISGRLSPIMTEQ-NH2 as substrate at 1 uM after 15 mins in presence of [gamma-32]-ATP; conditions: 0.25 h
[7] = Cytotoxicity against HEK293 cells assessed as growth inhibition; assay type: cell-based; conditions: human
Method in brief: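 Cytotoxicity was tested in proliferating HEK293 cells with GI50 as the read-out. Data are the mean of at least two independent experiments.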

[8] = molecular target: Dual specificity protein kinase CLK3 (Mus musculus) (UniProt O35492); test: Inhibition of recombinant GST-tagged mouse CLK3 using GRSRSRSRSRSR as substrate at 1 uM after 30 mins in presence of [gamma-32P]-ATP by scintillation counting method
[9] = molecular target: Serine/threonine-protein kinase 17A (Homo sapiens) (UniProt Q9UEE5); test: Inhibition of STK17A (unknown origin) at 1 uM after 15 mins; method in brief: as §2
[10] = molecular target: SRSF protein kinase 2 (Homo sapiens) (UniProt P78362); test: Inhibition of SRPK2 (unknown origin) at 1 uM; method in brief: as §2
[11] = molecular target: T2, Dual specificity tyrosine-phosphorylation-regulated kinase 1A; test: Inhibition of N-terminal His6-tagged recombinant human Dyrk1A expressed in Escherichia coli BL21 (DE3) using KKISGRLSPIMTEQ-NH2 as substrate after 15 mins in presence of [gamma-32]-ATP
[12] = molecular target: Serine/threonine-protein kinase haspin (Homo sapiens) (UniProt Q8TF76); test: Inhibition of MBP-Haspin (unknown origin) at 1 uM after 10 mins by TR-FRET assay; method in brief: as §2
[13] = molecular target: SRSF protein kinase 1 (Homo sapiens) (UniProt Q96SB4); test: Inhibition of SRPK1 (unknown origin) at 1 uM; method in brief: as §2
THP-1 = test: Cytotoxicity against human THP1 cells assessed as growth inhibition after 5 days by MTT assay; assay type: functional; conditions: THP-1, 120 h; method in brief: as §1
HepG2 = test: Cytotoxicity against human HepG2 cells assessed as growth inhibition after 5 days by MTT assay; assay type: functional; conditions: HepG2, 120 h; method in brief: as §1
[14] = molecular target: Dual specificity tyrosine-phosphorylation-regulated kinase 1B (Homo sapiens, UniProt Q9Y463); test: Inhibition of full length recombinant GST-tagged human DYRK1B expressed in baculovirus using KKISGRLSPIMTEQ-NH2 as substrate at 1 uM after 15 mins
[15] = molecular target: Dual specificity protein kinase CLK4 (Mus musculus) (UniProt O35493); test: Inhibition of recombinant GST-tagged mouse CLK4 using GRSRSRSRSRSR as substrate at 1 uM after 30 mins in presence of [gamma-32P]-ATP by scintillation counting method
PBL = test: Cytotoxicity against human PBL after 2 days by MTT assay; assay type: cell-based; conditions: 48 h
Method in brief: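 Cells plated at 30 000 per well with test compounds or DMSO control for 2 days, then MTT read-out. LC50 reported as the mean of at least two independent experiments.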

[16] = molecular target: Dual specificity tyrosine-phosphorylation-regulated kinase 3 (Homo sapiens) (UniProt O43781); test: Inhibition of DYRK3 (unknown origin) using KKISGRLSPIMTEQ-NH2 as substrate at 1 uM after 15 mins in presence of [gamma-32P]-ATP
[17] = molecular target: Dual specificity tyrosine-phosphorylation-regulated kinase 4 (Homo sapiens) (UniProt Q9NR20); test: Inhibition of DYRK4 (unknown origin) using KKISGRLSPIMTEQ-NH2 as substrate at 1 uM after 15 mins in presence of [gamma-32P]-ATP

Serine/threonine-protein kinase 17A (Homo sapiens), sequence (Q9UEE5 whole entry): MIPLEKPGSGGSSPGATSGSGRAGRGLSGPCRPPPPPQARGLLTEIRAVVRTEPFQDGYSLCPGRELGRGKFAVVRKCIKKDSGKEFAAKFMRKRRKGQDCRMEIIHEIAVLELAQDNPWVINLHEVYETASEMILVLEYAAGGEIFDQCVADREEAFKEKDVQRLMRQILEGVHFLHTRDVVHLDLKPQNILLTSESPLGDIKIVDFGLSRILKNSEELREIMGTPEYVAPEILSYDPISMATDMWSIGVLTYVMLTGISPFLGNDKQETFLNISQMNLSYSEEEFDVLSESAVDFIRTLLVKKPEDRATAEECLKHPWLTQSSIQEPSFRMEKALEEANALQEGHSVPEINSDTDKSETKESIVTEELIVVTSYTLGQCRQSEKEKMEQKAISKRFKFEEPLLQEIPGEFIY
Dual specificity protein kinase CLK2 (Mus musculus), sequence (O35491 whole entry, looked up): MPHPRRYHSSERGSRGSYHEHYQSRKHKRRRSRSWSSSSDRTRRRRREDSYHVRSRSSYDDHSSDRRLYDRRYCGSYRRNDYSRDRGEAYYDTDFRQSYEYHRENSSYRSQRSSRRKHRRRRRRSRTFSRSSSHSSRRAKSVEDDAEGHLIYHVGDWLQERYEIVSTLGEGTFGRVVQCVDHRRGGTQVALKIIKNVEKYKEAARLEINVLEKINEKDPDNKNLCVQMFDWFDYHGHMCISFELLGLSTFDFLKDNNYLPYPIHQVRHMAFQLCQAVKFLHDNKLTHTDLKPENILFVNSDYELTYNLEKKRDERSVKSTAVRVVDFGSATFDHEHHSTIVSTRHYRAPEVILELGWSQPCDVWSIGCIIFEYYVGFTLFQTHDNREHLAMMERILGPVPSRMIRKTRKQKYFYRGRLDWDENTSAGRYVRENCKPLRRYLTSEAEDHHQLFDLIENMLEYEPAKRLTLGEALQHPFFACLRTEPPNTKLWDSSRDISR
Dual specificity tyrosine-phosphorylation-regulated kinase 1B, sequence (Q9Y463 whole entry, looked up): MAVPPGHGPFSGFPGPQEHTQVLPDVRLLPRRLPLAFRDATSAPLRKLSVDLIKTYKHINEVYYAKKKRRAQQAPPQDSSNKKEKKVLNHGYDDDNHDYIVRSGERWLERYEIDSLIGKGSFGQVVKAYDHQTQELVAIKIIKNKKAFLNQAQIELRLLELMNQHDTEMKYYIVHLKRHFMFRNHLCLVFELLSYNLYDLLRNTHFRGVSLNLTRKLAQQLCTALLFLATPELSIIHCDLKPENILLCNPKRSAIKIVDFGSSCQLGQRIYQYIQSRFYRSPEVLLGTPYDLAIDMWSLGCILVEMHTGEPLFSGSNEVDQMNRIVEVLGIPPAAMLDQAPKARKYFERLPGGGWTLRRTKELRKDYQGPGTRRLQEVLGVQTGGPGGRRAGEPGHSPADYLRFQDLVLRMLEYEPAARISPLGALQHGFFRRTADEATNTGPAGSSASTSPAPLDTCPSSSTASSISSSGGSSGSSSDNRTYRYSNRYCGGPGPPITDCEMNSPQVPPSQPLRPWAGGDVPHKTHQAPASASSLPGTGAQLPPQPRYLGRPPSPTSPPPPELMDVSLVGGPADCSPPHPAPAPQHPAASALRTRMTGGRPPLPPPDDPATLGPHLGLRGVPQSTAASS
Myosin light chain kinase 2, skeletal/cardiac muscle (Homo sapiens), sequence (Q9H1R3 whole entry): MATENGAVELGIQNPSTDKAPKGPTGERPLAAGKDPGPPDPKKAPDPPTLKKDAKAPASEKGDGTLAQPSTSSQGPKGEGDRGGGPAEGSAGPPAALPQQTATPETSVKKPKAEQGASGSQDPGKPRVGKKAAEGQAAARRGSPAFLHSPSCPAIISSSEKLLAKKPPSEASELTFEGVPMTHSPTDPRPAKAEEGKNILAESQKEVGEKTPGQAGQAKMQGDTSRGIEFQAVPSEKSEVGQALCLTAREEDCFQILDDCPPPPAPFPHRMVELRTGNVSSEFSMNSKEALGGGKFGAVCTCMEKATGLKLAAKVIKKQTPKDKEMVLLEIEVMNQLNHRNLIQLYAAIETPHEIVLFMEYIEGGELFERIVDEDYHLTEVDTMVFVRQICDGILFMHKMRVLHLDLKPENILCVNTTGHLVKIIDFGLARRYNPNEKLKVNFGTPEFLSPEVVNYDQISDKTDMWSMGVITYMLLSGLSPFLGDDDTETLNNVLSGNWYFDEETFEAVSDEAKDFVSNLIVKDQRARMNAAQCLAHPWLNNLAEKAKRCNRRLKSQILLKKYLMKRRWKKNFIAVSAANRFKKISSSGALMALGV
Serine/threonine-protein kinase haspin (Homo sapiens), sequence (Q8TF76 whole entry): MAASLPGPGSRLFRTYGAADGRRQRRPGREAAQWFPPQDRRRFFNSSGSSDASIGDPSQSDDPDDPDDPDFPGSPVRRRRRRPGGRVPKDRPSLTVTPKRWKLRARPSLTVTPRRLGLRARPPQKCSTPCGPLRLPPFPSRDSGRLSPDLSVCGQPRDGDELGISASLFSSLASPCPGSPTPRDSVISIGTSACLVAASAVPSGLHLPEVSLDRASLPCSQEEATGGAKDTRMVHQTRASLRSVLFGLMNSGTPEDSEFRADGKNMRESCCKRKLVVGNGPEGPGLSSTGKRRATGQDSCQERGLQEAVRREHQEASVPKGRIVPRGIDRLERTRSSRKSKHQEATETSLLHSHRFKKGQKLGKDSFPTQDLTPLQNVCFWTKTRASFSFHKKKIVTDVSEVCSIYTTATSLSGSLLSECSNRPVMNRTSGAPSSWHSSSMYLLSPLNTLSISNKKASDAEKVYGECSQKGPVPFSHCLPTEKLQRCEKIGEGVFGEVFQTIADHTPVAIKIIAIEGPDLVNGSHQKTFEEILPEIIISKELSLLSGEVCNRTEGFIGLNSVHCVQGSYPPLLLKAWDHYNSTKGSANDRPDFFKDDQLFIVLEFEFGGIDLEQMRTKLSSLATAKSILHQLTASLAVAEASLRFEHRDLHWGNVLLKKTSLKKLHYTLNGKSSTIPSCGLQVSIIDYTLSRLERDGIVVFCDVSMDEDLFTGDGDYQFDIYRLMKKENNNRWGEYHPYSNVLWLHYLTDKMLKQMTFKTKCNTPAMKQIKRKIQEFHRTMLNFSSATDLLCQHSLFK
Dual specificity protein kinase CLK4 (Mus musculus), sequence (O35493 whole entry, looked up): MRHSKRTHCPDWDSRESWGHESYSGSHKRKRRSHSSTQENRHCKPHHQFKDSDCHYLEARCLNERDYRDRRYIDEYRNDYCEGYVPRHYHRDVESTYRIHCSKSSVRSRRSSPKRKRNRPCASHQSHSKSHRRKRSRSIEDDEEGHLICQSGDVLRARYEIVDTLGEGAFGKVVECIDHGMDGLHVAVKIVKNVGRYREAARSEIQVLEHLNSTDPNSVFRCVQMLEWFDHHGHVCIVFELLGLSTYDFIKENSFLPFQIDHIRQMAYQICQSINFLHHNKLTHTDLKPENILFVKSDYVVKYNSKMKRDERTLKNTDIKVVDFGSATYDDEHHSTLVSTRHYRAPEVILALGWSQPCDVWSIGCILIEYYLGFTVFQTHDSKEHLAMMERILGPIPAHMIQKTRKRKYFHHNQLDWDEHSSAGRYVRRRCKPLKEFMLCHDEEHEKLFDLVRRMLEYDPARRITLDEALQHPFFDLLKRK
Dual specificity tyrosine-phosphorylation-regulated kinase 3 (Homo sapiens), sequence (O43781 whole entry): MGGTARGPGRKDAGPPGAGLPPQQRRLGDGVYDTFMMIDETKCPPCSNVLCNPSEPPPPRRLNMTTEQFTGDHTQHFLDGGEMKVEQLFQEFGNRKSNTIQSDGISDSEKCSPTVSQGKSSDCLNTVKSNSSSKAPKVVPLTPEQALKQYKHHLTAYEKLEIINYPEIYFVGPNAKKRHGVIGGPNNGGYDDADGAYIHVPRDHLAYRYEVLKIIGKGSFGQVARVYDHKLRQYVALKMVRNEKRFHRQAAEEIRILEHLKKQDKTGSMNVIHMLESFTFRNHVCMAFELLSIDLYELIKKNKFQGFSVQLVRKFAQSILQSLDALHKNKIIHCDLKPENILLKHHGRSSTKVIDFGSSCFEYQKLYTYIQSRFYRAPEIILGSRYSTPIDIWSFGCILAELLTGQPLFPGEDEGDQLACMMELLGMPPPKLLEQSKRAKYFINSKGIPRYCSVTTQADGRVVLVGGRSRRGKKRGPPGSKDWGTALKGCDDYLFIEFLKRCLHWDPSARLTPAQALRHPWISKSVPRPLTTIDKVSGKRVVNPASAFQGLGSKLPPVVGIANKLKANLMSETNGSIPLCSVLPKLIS

IC50 [1]: 81.6 nM
inhibition [2]: 51%
SMILES: COc1ccc2sc(C(=O)N(C)Cc3cccnc3)cc2c1
GI50 (T47D): 25.4 µM
GI50 (T-24): 12.5 µM
GI50 (MDA-MB-231): 25.7 µM

inhibition [2]: 28.2%
SMILES: COc1ccc2sc(C(=O)Nc3nccs3)cc2c1

inhibition [2]: 23.2%
SMILES: COc1ccc2sc(C(=O)NCc3ccccc3F)cc2c1

inhibition [2]: 0%
SMILES: COc1ccc2sc(C(=O)N3CCN(C)CC3)cc2c1

SMILES: COc1ccc2sc(C(=O)N(C)Cc3ccccc3)cc2c1
inhibition [3]: 73%
inhibition [4]: 81%
inhibition [5]: inactive
inhibition at 1 µM [6]: 54%
IC50 [1]: 45 nM
GI50 [7]: > 30 µM
GI50 (T47D): 28.8 µM
inhibition [8]: 44%
inhibition [9]: 23%
GI50 (T-24): 2.7 µM
inhibition [10]: 10%
IC50 [11]: 520 nM
inhibition [12]: 12%
inhibition [2]: 70.6%
inhibition [13]: 4%
GI50 (THP-1): > 30 µM
GI50 (HepG2): 3.7 µM
inhibition [14]: 58%
inhibition [15]: 101%
LC50 (PBL): > 30 µM
inhibition [16]: inactive
inhibition [17]: inactive
GI50 (MDA-MB-231): 24.2 µM

inhibition [2]: 9.4%
SMILES: COc1ccc2sc(C(=O)N(C)CCn3ccnc3)cc2c1

inhibition [2]: 0%
SMILES: COC(=O)CNC(=O)c1cc2cc(OC)ccc2s1

inhibition [2]: 28.9%
SMILES: COc1ccc2sc(C(=O)NCc3cccnc3)cc2c1

inhibition [2]: 39.8%
SMILES: COc1ccc2sc(C(=O)NCC(F)(F)F)cc2c1

inhibition [2]: 0%
SMILES: CCOC(=O)[C@H](C)NC(=O)c1cc2cc(OC)ccc2s1

inhibition [2]: 0%
SMILES: COc1ccc2sc(C(=O)NCCO)cc2c1

inhibition [2]: 0%
SMILES: COc1ccc2sc(C(=O)NCc3ncc[nH]3)cc2c1

inhibition [2]: 13.4%
SMILES: COc1cccc(CNC(=O)c2cc3cc(OC)ccc3s2)c1

inhibition [2]: 34.6%
SMILES: COc1ccc2sc(C(=O)N(C)Cc3ccccn3)cc2c1

inhibition [2]: 25%
SMILES: COc1ccc2sc(C(=O)NC3CC3)cc2c1

IC50 [1]: 84 nM
inhibition [2]: 59.4%
SMILES: COc1ccc2sc(C(=O)NCc3ccccc3)cc2c1

inhibition [2]: 0.5%
SMILES: COc1ccc2sc(C(=O)NCC(=O)O)cc2c1

inhibition [2]: 28.7%
SMILES: COc1ccc2sc(C(=O)N(C)Cc3ccc(F)cc3)cc2c1
